Experimental data published in ChEMBL document CHEMBL2062467, “Design, synthesis, antimicrobial, anti-inflammatory and analgesic activity of novel isoxazolyl pyrimido[4,5-b]quinolines and isoxazolyl chromeno[2,3-d]pyrimidin-4-ones” (2012).
Values after ≈ are worked out from the molar mass of the structure shown.

Experiments:
Assay type in all cases: functional
[1] = Antifungal activity against Verticillium dahliae after 72 to 96 hrs by agar cup method
How it was run: (§1)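 Agar cup assay on potato dextrose agar. Plates were spread with 0.5 mL of a one-week-old fungal spore suspension, and 6 mm cups were bored into the agar. Different concentrations of compound in acetone were added to the cups. Acetone and clotrimazole served as controls. Plates were held at room temperature for 72–96 h.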

[2] = test system: Chromobacterium violaceum; test: Antibacterial activity against Chromobacterium violaceum MTCC 2656 after 24 hrs by broth dilution method; settings: MTCC 2656, 24 h
How it was run: (§2)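 Broth dilution MIC in autoclaved nutrient broth tubes. Test compound was dissolved in acetone, and 100 mg/mL (so in the source) was added to the first tube, then serially diluted across the tubes.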

Fusarium oxysporum = test: Antifungal activity against Fusarium oxysporum after 72 to 96 hrs by agar cup method; how it was run: as §1
Staphylococcus aureus = test: Antibacterial activity against Staphylococcus aureus MTCC 96 after 24 hrs by broth dilution method; settings: MTCC 96, 24 h; how it was run: as §2
Pseudomonas aeruginosa = test: Antibacterial activity against Pseudomonas aeruginosa MTCC 741 after 24 hrs by broth dilution method; settings: MTCC 741, 24 h; how it was run: as §2
Rattus norvegicus [3] = test: Analgesic activity in Albino rat assessed as reaction time at 10 mg/kg, po after 2 hrs by Hot plate test
How it was run: (§3)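 Hot plate test of central analgesia in rats, six per group, with a vehicle control group and an Indomethacin group (10 mg/kg po). Test compounds were given orally at 10 mg/kg. Reaction time was read at 0, 1 and 2 h. Values are the mean of six, ± S.E., also expressed as % increase over basal. Statistics used ANOVA/LSD; Dunnett's test vs control (P < 0.05).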

[4] = test system: Lysinibacillus sphaericus; test: Antibacterial activity against Bacillus sphaericus MTCC 511 after 24 hrs by broth dilution method; settings: MTCC 511, 24 h; how it was run: as §2
Klebsiella aerogenes = test: Antibacterial activity against Klebsiella aerogenes MTCC 39 after 24 hrs by broth dilution method; settings: MTCC 39, 24 h; how it was run: as §2
Pythium aphanidermatum = test: Antifungal activity against Pythium aphanidermatum after 72 to 96 hrs by agar cup method; how it was run: as §1
Rhizoctonia solani = test: Antifungal activity against Rhizoctonia solani after 72 to 96 hrs by agar cup method; how it was run: as §1
Colletotrichum truncatum = test: Antifungal activity against Colletotrichum capsici after 72 to 96 hrs by agar cup method; how it was run: as §1
Bacillus subtilis = test: Antibacterial activity against Bacillus subtilis MTCC 441 after 24 hrs by broth dilution method; settings: MTCC 441, 24 h; how it was run: as §2
Rattus norvegicus [5] = test: Analgesic activity in Albino rat assessed as reaction time at 10 mg/kg, po after 1 hr by Hot plate test; how it was run: as §3
Alternaria solani = test: Antifungal activity against Alternaria solani after 72 to 96 hrs by agar cup method; how it was run: as §1

SMILES | MIC [1] | MIC [2] | MIC (Fusarium oxysporum) | MIC (Staphylococcus aureus) | MIC (Pseudomonas aeruginosa) | Time (Rattus norvegicus [3]) | MIC [4] | MIC (Klebsiella aerogenes) | MIC (Pythium aphanidermatum) | MIC (Rhizoctonia solani) | MIC (Colletotrichum truncatum) | MIC (Bacillus subtilis) | Time (Rattus norvegicus [5]) | MIC (Alternaria solani)
Cc1noc(/C=C/c2ccccc2)c1N1CN=C2Oc3ccccc3C=C2C1=O | 18 µg/mL (≈ 46.9 µM) | 18 µg/mL (≈ 46.9 µM) | 16 µg/mL (≈ 41.7 µM) | 16 µg/mL (≈ 41.7 µM) | 14 µg/mL (≈ 36.5 µM) | 15.7 s | 12 µg/mL (≈ 31.3 µM) | 18 µg/mL (≈ 46.9 µM) | 18 µg/mL (≈ 46.9 µM) | 12 µg/mL (≈ 31.3 µM) | 20 µg/mL (≈ 52.2 µM) | 18 µg/mL (≈ 46.9 µM) | 17.7 s | 20 µg/mL (≈ 52.2 µM)
Cc1noc(/C=C/c2ccccc2)c1-n1c(C)nc2nc3ccccc3cc2c1=O | 14 µg/mL (≈ 35.5 µM) | 20 µg/mL (≈ 50.7 µM) | 16 µg/mL (≈ 40.6 µM) | 20 µg/mL (≈ 50.7 µM) | 24 µg/mL (≈ 60.8 µM) | 16.5 s | 22 µg/mL (≈ 55.8 µM) | 20 µg/mL (≈ 50.7 µM) | 18 µg/mL (≈ 45.6 µM) | 12 µg/mL (≈ 30.4 µM) | 15 µg/mL (≈ 38 µM) | 20 µg/mL (≈ 50.7 µM) | 14.8 s | 10 µg/mL (≈ 25.4 µM)
Cc1ccc(/C=C/c2onc(C)c2N2CN=C3Oc4ccc(Cl)cc4C=C3C2=O)cc1 | 10 µg/mL (≈ 23.2 µM) | 18 µg/mL (≈ 41.7 µM) | 9 µg/mL (≈ 20.8 µM) | 15 µg/mL (≈ 34.7 µM) | 11 µg/mL (≈ 25.5 µM) | 24.7 s | 16 µg/mL (≈ 37 µM) | 18 µg/mL (≈ 41.7 µM) | 9 µg/mL (≈ 20.8 µM) | 11 µg/mL (≈ 25.5 µM) | 12 µg/mL (≈ 27.8 µM) | 14 µg/mL (≈ 32.4 µM) | 19.1 s | 8 µg/mL (≈ 18.5 µM)
Cc1ccc(/C=C/c2onc(C)c2-n2c(C)nc3nc4ccc(Cl)cc4cc3c2=O)cc1 | 11 µg/mL (≈ 24.8 µM) | 12 µg/mL (≈ 27.1 µM) | 10 µg/mL (≈ 22.6 µM) | 10 µg/mL (≈ 22.6 µM) | 10 µg/mL (≈ 22.6 µM) | 22.3 s | 11 µg/mL (≈ 24.8 µM) | 14 µg/mL (≈ 31.6 µM) | 10 µg/mL (≈ 22.6 µM) | 12 µg/mL (≈ 27.1 µM) | 14 µg/mL (≈ 31.6 µM) | 12 µg/mL (≈ 27.1 µM) | 20.8 s | 13 µg/mL (≈ 29.4 µM)
Cc1noc(/C=C/c2ccccc2)c1N1CN=C2Oc3c(Br)cc(Br)cc3C=C2C1=O | 8 µg/mL (≈ 14.8 µM) | 8 µg/mL (≈ 14.8 µM) | 9 µg/mL (≈ 16.6 µM) | 8 µg/mL (≈ 14.8 µM) | 6 µg/mL (≈ 11.1 µM) | 23.4 s | 7 µg/mL (≈ 12.9 µM) | 5 µg/mL (≈ 9.24 µM) | 8 µg/mL (≈ 14.8 µM) | 6 µg/mL (≈ 11.1 µM) | 10 µg/mL (≈ 18.5 µM) | 9 µg/mL (≈ 16.6 µM) | 23.3 s | 7 µg/mL (≈ 12.9 µM)
COc1ccc2c(c1)c(CC(=O)O)c(C)n2C(=O)c1ccc(Cl)cc1 [INDOMETHACIN] | – | – | – | – | – | 22.4 s | – | – | – | – | – | – | 21.8 s | –
Cc1noc(/C=C/c2ccccc2)c1N1CN=C2Oc3c(Cl)cc(Cl)cc3C=C2C1=O | 18 µg/mL (≈ 39.8 µM) | 16 µg/mL (≈ 35.4 µM) | 16 µg/mL (≈ 35.4 µM) | 16 µg/mL (≈ 35.4 µM) | 15 µg/mL (≈ 33.2 µM) | 21.9 s | 14 µg/mL (≈ 31 µM) | 17 µg/mL (≈ 37.6 µM) | 22 µg/mL (≈ 48.6 µM) | 15 µg/mL (≈ 33.2 µM) | 16 µg/mL (≈ 35.4 µM) | 15 µg/mL (≈ 33.2 µM) | 28.3 s | 14 µg/mL (≈ 31 µM)
COc1ccc(/C=C/c2onc(C)c2-n2c(C)nc3nc4ccccc4cc3c2=O)cc1 | 14 µg/mL (≈ 33 µM) | 16 µg/mL (≈ 37.7 µM) | 10 µg/mL (≈ 23.6 µM) | 25 µg/mL (≈ 58.9 µM) | 22 µg/mL (≈ 51.8 µM) | 21.4 s | 22 µg/mL (≈ 51.8 µM) | 20 µg/mL (≈ 47.1 µM) | 18 µg/mL (≈ 42.4 µM) | 14 µg/mL (≈ 33 µM) | 16 µg/mL (≈ 37.7 µM) | 18 µg/mL (≈ 42.4 µM) | 21.7 s | 16 µg/mL (≈ 37.7 µM)
Cc1ccc2c(c1)C=C1C(=O)N(c3c(C)noc3/C=C/c3ccccc3)CN=C1O2 | 22 µg/mL (≈ 55.4 µM) | 18 µg/mL (≈ 45.3 µM) | 20 µg/mL (≈ 50.3 µM) | 16 µg/mL (≈ 40.3 µM) | 12 µg/mL (≈ 30.2 µM) | 21.5 s | 18 µg/mL (≈ 45.3 µM) | 15 µg/mL (≈ 37.7 µM) | 22 µg/mL (≈ 55.4 µM) | 24 µg/mL (≈ 60.4 µM) | 18 µg/mL (≈ 45.3 µM) | 15 µg/mL (≈ 37.7 µM) | 21.2 s | 20 µg/mL (≈ 50.3 µM)
COc1ccc2c(c1)C=C1C(=O)N(c3c(C)noc3/C=C/c3ccccc3)CN=C1O2 | 20 µg/mL (≈ 48.4 µM) | 18 µg/mL (≈ 43.5 µM) | 12 µg/mL (≈ 29 µM) | 22 µg/mL (≈ 53.2 µM) | 24 µg/mL (≈ 58.1 µM) | 13.4 s | 12 µg/mL (≈ 29 µM) | 17 µg/mL (≈ 41.1 µM) | 23 µg/mL (≈ 55.6 µM) | 12 µg/mL (≈ 29 µM) | 17 µg/mL (≈ 41.1 µM) | 18 µg/mL (≈ 43.5 µM) | 21.3 s | 18 µg/mL (≈ 43.5 µM)
Cc1noc(/C=C/c2ccccc2)c1-n1c(C)nc2nc3ccc(Cl)cc3cc2c1=O | 9 µg/mL (≈ 21 µM) | 5 µg/mL (≈ 11.7 µM) | 8 µg/mL (≈ 18.7 µM) | 9 µg/mL (≈ 21 µM) | 10 µg/mL (≈ 23.3 µM) | 21.5 s | 16 µg/mL (≈ 37.3 µM) | 7 µg/mL (≈ 16.3 µM) | 15 µg/mL (≈ 35 µM) | 11 µg/mL (≈ 25.6 µM) | 11 µg/mL (≈ 25.6 µM) | 8 µg/mL (≈ 18.7 µM) | 21.2 s | 10 µg/mL (≈ 23.3 µM)
Clc1ccccc1C(c1ccccc1)(c1ccccc1)n1ccnc1 [CLOTRIMAZOLE] | 26 µg/mL (≈ 75.4 µM) | – | 28 µg/mL (≈ 81.2 µM) | – | – | – | – | – | 30 µg/mL (≈ 87 µM) | 25 µg/mL (≈ 72.5 µM) | 20 µg/mL (≈ 58 µM) | – | – | 22 µg/mL (≈ 63.8 µM)
Cc1ccc(/C=C/c2onc(C)c2-n2c(C)nc3nc4ccccc4cc3c2=O)cc1 | 12 µg/mL (≈ 29.4 µM) | 15 µg/mL (≈ 36.7 µM) | 12 µg/mL (≈ 29.4 µM) | 25 µg/mL (≈ 61.2 µM) | 23 µg/mL (≈ 56.3 µM) | 21.1 s | 23 µg/mL (≈ 56.3 µM) | 18 µg/mL (≈ 44.1 µM) | 15 µg/mL (≈ 36.7 µM) | 14 µg/mL (≈ 34.3 µM) | 18 µg/mL (≈ 44.1 µM) | 19 µg/mL (≈ 46.5 µM) | 21.3 s | 10 µg/mL (≈ 24.5 µM)
COc1ccc(/C=C/c2onc(C)c2N2CN=C3Oc4ccc(Br)cc4C=C3C2=O)cc1 | 14 µg/mL (≈ 28.4 µM) | 10 µg/mL (≈ 20.3 µM) | 18 µg/mL (≈ 36.6 µM) | 8 µg/mL (≈ 16.2 µM) | 15 µg/mL (≈ 30.5 µM) | 22.6 s | 10 µg/mL (≈ 20.3 µM) | 13 µg/mL (≈ 26.4 µM) | 20 µg/mL (≈ 40.6 µM) | 14 µg/mL (≈ 28.4 µM) | 12 µg/mL (≈ 24.4 µM) | 12 µg/mL (≈ 24.4 µM) | 18.8 s | 12 µg/mL (≈ 24.4 µM)
COc1ccc(/C=C/c2onc(C)c2-n2c(C)nc3nc4ccc(Cl)cc4cc3c2=O)cc1 | 13 µg/mL (≈ 28.3 µM) | 14 µg/mL (≈ 30.5 µM) | 11 µg/mL (≈ 24 µM) | 13 µg/mL (≈ 28.3 µM) | 14 µg/mL (≈ 30.5 µM) | 22.6 s | 10 µg/mL (≈ 21.8 µM) | 11 µg/mL (≈ 24 µM) | 17 µg/mL (≈ 37 µM) | 14 µg/mL (≈ 30.5 µM) | 16 µg/mL (≈ 34.9 µM) | 12 µg/mL (≈ 26.1 µM) | 25.1 s | 12 µg/mL (≈ 26.1 µM)
O=C(O)c1cn(C2CC2)c2cc(N3CCNCC3)c(F)cc2c1=O [CIPROFLOXACIN] | – | 20 µg/mL (≈ 60.4 µM) | – | 28 µg/mL (≈ 84.5 µM) | – | – | 24 µg/mL (≈ 72.4 µM) | 22 µg/mL (≈ 66.4 µM) | – | – | – | 20 µg/mL (≈ 60.4 µM) | – | –
